# Source: PubChem BioAssay (Broad Institute)
# PGC1a acetyl inh: PGC1a acetylation modulation, inhibitor mode; U2OS PGC1a acetylation, AlphaScreen anti-acetyl-lysine; with virally co-expressed GCN5 acetyltransferase; inhibition, % at 15.6 µM; hit rate 0.17% among 350,000; AID 651687;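 active = every replicate shows inhibition of at least 40%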;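 note: 0% = neutral control wells and 100% = positive control wells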
# C2C12 statin: suppressors of simvastatin-induced myotoxicity in C2C12 myotubes | rescue of ATP level, % at 7.49 µM | hit rate 0.78% among 330,000 | ATP luminescence, 48 h; scaled: DMSO 0, geranylgeraniol control 100 | AID 602340;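 active = mean ATP rescue above about 67%, or every replicate alone reaching that limit, limit read from the data, passing the limit was not always enough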;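 note: myotubes were challenged with 10 µM simvastatin during compound exposure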
# Cneo AK release: Cryptococcus neoformans lysis via adenylate kinase release | hit rate 0.2% among 360,000 | AID 651654 | C. neoformans lysis, adenylate kinase release luminescence, 4 h; normalised: neutral wells 0, clomiphene wells 100 | lysis activity, % at 15 µM;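 active = mean lysis activity across replicates of at least 80%, whatever share of replicates individually reach that level; inactive = mean lysis activity below 80%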
#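 read-out = cell lysis signal | test system = log-phase Cryptococcus neoformans yeast cells | input = cells at 5 × 10^6 per mL | medium = fresh YPD growth medium | signal = luminescent adenylate kinase detection reagent | timing = 4 h at 37 °C static, read 1 h later | dosing = single dose | controls = Clomiphene as positive lysis control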
# rRNA inh HTS: inhibitors of bacterial rRNA selective over humanized ribosomes | GFP signal change (wild-type ribosome), % (concentration not given with the values) | hit rate 1.6% among 350,000 | E. coli WT GFP vs humanized-ribosome RFP mutants, fluorescence, 24 h; stronger effect = lower value; DMSO median 0, no signal -100;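 active = significant combined selectivity score with lowered wild-type GFP, culture density cut under 30%, mutant RFP and density less affected; inactive = any of these conditions unmet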
# S100A4 MyoIIA: blocks human S100A4 binding to myosin IIA peptide | S100A4/TAMRA-MyoIIA peptide fluorescence polarization | inhibition, % at 10.7 µM | hit rate 0.14% among 360,000 | P26447;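 active = mean inhibition of at least 70% across replicates, with every replicate also reaching that level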
# Target sequence (P26447 whole entry, looked up): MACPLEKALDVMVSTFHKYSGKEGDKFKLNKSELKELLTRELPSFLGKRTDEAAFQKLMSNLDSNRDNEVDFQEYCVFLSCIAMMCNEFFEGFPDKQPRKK
#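 Assay system: human S100A4 monomer with TAMRA-labelled myosin IIA peptide / Buffer or medium: Calcium-containing HEPES buffer, pH 7.2 / Reagent: TAMRA-labelled myosin IIA heavy-chain peptide probe, 5 nM / Compound: one dose per compound / Timing: polarization read 5 min after assay mix addition, stable 5–60 min / Benchmarks: neutral control DMSO, positive control TFP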
# SIRT5 block: blocks human SIRT5 desuccinylation of peptide. inhibition, % at 15 µM. Purified SirT5, succinyl-peptide AMC, trypsin-coupled fluorescence. hit rate 1.1% among 330,000. Q9NXA8; in the data active = inhibition above about 15%
# Target sequence (Q9NXA8 whole entry, looked up): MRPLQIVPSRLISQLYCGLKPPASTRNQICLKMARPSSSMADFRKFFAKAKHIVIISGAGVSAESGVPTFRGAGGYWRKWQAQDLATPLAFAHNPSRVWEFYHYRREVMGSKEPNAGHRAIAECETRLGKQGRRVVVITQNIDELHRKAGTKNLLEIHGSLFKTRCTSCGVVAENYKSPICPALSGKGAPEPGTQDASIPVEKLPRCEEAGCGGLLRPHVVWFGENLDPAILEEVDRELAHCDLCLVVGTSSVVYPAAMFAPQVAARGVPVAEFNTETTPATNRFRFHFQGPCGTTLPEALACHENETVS
# Active calls of the source: *; u = inconclusive; x = not tested or not shown. An excerpt weighted towards active compounds, which were near 3% of everything screened.
SMILES,PGC1a acetyl inh,C2C12 statin,Cneo AK release,rRNA inh HTS,S100A4 MyoIIA,SIRT5 block
Cc1ccc(N2CCN(C(=O)CCc3nc4ccccc4[nH]3)CC2)c(C)c1,5.1,-0.4,2.2,-29.4,-7.5,-8.8
O=C(Nc1ncc(S(=O)(=O)c2ccc([N+](=O)[O-])cc2)s1)c1ccccc1F,-6.1,-14.9,x,17.4,9.9,21.6*
Cc1ccc(Nc2nc3nonc3nc2N(C)C)cc1,-3.1,88.1*,0.2,x,x,x
Cc1cccc(NC2=NC(C)(C)N=C(N)N2)c1C,-4.0,112.2*,-4.6,x,x,x
Cc1ccc(/C=C2\SC(=S)N(CCCC(=O)N3CCOCC3)C2=O)cc1,x,17.9,-2.2,-25.7*,-2.2,-2.0
Cc1onc(-c2ccccc2)c1C(=O)OCC(=O)Nc1ccc2c(c1)OCO2,0.6,101.8*,-0.1,x,x,x
Cc1sc2nc(CN3CCOCC3)nc(N3CCN(S(=O)(=O)c4ccccc4)CC3)c2c1C,-3.8,-0.4,-2.4,-24.4*,-8.7,-4.7
CCOc1ccc(C(F)(F)F)cc1NC(=O)COc1ccc(C(F)(F)F)cc1[N+](=O)[O-],-9.1,-7.5,0.7,x,x,x
COc1ccccc1S(=O)(=O)N[C@@H]1CC[C@H](CCNC(=O)C2CCCC2)O[C@@H]1CO,-1.0,1.1,0.0,-1.2,-0.4,5.5
C[C@H]1CN([C@@H](C)CO)C(=O)c2cc(NC(=O)CCCN(C)C)ccc2O[C@H]1CN(C)C(=O)Nc1ccc2c(c1)OCO2,1.5,7.5,0.5,-4.7,3.3,3.2
N=c1c2c(-c3ccccc3)c(-c3ccccc3)n(Cc3ccco3)c2ncn1CCO,-8.5,x,2.3,x,0.1,-2.8
CCC1COC(c2cccn2Cc2ccc(Cl)cc2)=N1 (stereo not drawn),-7.0,7.9,-6.6,-22.4*,-4.0,x
CN(C)CC(=O)N[C@H]1CC[C@@H](CC(=O)NCc2ccccc2F)O[C@@H]1CO,6.0,2.2,0.2,1.3,38.4,-0.1
COc1ccc(/C=C(\NC(=O)c2ccc([N+](=O)[O-])cc2)C(=O)NCCCN2CCOCC2)cc1,4.6,-2.1,9.2,-14.2*,-1.6,3.0
C[C@@H]1CN([C@@H](C)CO)C(=O)c2cccc(NC(=O)C3CC3)c2O[C@@H]1CN(C)Cc1ccc(C(=O)Nc2ccccc2N)cc1,18.4,-42.2,-0.1,-1.6,-11.3,16.9*
COc1ccc(NC(C)C(=O)N/N=C/c2ccc([N+](=O)[O-])s2)cc1 (stereo not drawn),-16.4,x,x,3.3,-0.7,-2.8
C[C@@H]1CN([C@H](C)CO)S(=O)(=O)c2ccc(/C=C/c3ccccc3)cc2O[C@H]1CN(C)Cc1cccnc1,-9.6,x,x,-3.5,2.5,6.1
C[C@@H]1CCCCO[C@H](CN(C)Cc2ccncc2)[C@H](C)CN([C@@H](C)CO)C(=O)c2cc(NS(=O)(=O)c3ccccc3)ccc2O1,-9.0,x,-1.5,-3.9,1.5,-2.4
C[C@H]1CN([C@@H](C)CO)C(=O)c2c(c3ccccc3n2C)-c2ccccc2CO[C@H]1CN(C)S(=O)(=O)c1cn(C)cn1,-10.6,7.8,-1.1,-2.9,9.3,1.5
Cc1ccccc1S(=O)(=O)NCC[C@@H]1CC[C@@H](NC(=O)C2CCCCC2)[C@H](CO)O1,3.3,-4.1,2.8,-3.6,4.5,10.9
COc1ccc(C(=O)C2CCCN(Cc3ccc4nonc4c3)C2)c(OC)c1 (stereo not drawn),4.5,1.2,-3.1,-28.1*,-18.0,-3.4
CN(CC(=O)Nc1cccc(F)c1)CC(=O)Nc1ccccc1-c1ccccc1,0.6,x,x,-46.0,-1.2,-3.3
C[C@H](CO)N1C[C@H](C)[C@H](CN(C)C(=O)Nc2ccc(F)cc2)Oc2ccc(NC(=O)Nc3ccc(F)cc3)cc2C1=O,-11.1,-0.8,-2.4,-10.1,-5.2,23.5*
COc1ccc(Nc2ncnc3c2cnn3Cc2ccc(C)cc2)cc1,2.8,67.7*,1.9,x,x,x
O=S1OC(c2ccccc2)c2cc(Cl)ccc21 (stereo not drawn),8.7,x,-1.6,-15.1*,-3.9,-0.6
SMILES,PGC1a acetyl inh,C2C12 statin,Cneo AK release,rRNA inh HTS,S100A4 MyoIIA,SIRT5 block
CN(C)CCCNC(=O)C[C@@H]1CC[C@H]2[C@@H](COC[C@H](O)CN2Cc2cccc(Cl)c2)O1,5.4,-12.7,1.0,-4.1,u,2.4
C[C@@H]1CN([C@@H](C)CO)C(=O)c2cc(NC(=O)Nc3ccccc3)ccc2O[C@@H](C)CCCCO[C@H]1CN(C)S(=O)(=O)c1ccc(Cl)cc1,-11.4,x,-5.6,6.2,-0.2,3.7
CC(C)(Sc1ccc(CCN(CCCCC2CCCCC2)C(=O)NC2CCCCC2)cc1)C(=O)O,1.6,12.1,-2.4,-4.6,-0.1,25.8*
O=S1(=O)CCN2C(c3ccco3)=CSC2=N1,4.0,104.0*,0.7,x,x,x
O=C(CCN1CCCCC1)N[C@H]1CC[C@@H](CCn2cc(-c3ccc(F)cc3)nn2)O[C@H]1CO,-1.1,4.0,-3.5,2.9,9.2,22.6*
CN(C)C(=O)C[C@@H]1CC[C@@H]2[C@H](COC[C@H](O)CN2C(=O)C2CCCC2)O1,4.1,-6.8,-0.9,2.2,x,x
C[C@@H]1CN([C@@H](C)CO)C(=O)Cc2cc(NC(=O)CCCN(C)C)ccc2O[C@@H]1CN(C)S(=O)(=O)c1ccc(Cl)cc1,-8.7,x,x,2.7,5.2,2.1
C[C@H]1CN([C@@H](C)CO)C(=O)c2cc(NC(=O)C3CC3)ccc2O[C@H]1CN(C)Cc1ccc2c(c1)OCO2,-4.5,-10.6,-1.5,1.1,-0.4,2.6
CCC(=O)N1N=C(c2ccc(Cl)cc2)CC1c1ccco1 (stereo not drawn),-4.1,8.5,x,-27.9*,6.6,-2.2
Cc1noc(C)c1S(=O)(=O)N(C)C[C@@H]1Oc2c(NS(=O)(=O)c3cn(C)cn3)cccc2C(=O)N([C@H](C)CO)C[C@H]1C,0.1,5.5,-1.7,3.5,9.6,-0.8
C[C@@H]1CN([C@H](C)CO)C(=O)c2cccc(NC(=O)Nc3ccccc3)c2O[C@@H]1CN(C)Cc1ccc(Cl)c(Cl)c1,24.2,-14.8,101.1*,-6.2,-0.8,8.3
COc1cc(C2C(C#N)=C(N)Oc3c2ccc2ccccc32)ccc1OCC(=O)Nc1ccc(C)cc1 (stereo not drawn),-7.3,-14.3,-1.1,x,-1.4,20.0*
Cc1c(C(=O)N2CCOCC2)oc2ccccc12,1.5,6.1,0.9,0.2,-1.7,15.8*
CC(C)C[C@H]1CN=C(Nc2ccccc2)N1CCCCc1ccccc1,11.4,104.6*,-1.1,-42.9,-4.0,-1.6
C#CCOCCOCCOCCNc1nc(N2CCN(C(=O)CCCCCCCCCCNC(=O)[C@@H]([C@H](C)O)n3cc(C)nn3)CC2)nc(N2CCN(C(=O)CCCCCCCCCCNC(=O)[C@@H]([C@H](C)O)n3cc(C)nn3)CC2)n1,-5.3,77.2*,0.7,14.2,-2.0,-0.4
C[C@@H]1CN([C@@H](C)CO)C(=O)CCCn2nncc2CO[C@H]1CN(C)S(=O)(=O)c1ccc2ccccc2c1,7.7,-4.4,-1.2,0.1,4.7,2.5
O=C1/C(=C/c2cccc(Cl)c2)SC(=S)N1CCC(=O)N1CCCCC1CCO (stereo not drawn),x,0.1,1.0,-21.9*,-1.0,-2.1
